From ChEMBL document CHEMBL2434863, “Synthesis and in vitro/in vivo antibacterial activity of oxazolidinones having thiocarbamate at C-5 on the A-ring and an amide- or urea-substituted [1,2,5]triazepane or [1,2,5]oxadiazepane as the C-ring” (Eur J Med Chem, 2013) come the findings set out here.

One series concerns the target T1, MAO-B (Rattus norvegicus, UniProt P19643).
T1 sequence (P19643 whole entry): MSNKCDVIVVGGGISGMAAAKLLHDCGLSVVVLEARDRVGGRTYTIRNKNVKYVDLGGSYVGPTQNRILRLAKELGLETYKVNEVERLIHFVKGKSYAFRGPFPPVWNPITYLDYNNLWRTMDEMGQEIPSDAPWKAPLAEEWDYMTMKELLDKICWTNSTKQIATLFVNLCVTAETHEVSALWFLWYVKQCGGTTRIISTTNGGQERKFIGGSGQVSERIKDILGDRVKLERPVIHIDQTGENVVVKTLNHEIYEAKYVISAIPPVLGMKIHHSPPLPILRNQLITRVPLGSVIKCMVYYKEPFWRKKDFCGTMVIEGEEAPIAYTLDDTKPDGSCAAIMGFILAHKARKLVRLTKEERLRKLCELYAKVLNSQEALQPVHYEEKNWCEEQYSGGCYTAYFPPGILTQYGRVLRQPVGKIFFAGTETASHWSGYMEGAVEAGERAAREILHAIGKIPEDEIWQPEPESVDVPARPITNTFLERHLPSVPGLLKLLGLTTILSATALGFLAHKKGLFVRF
Nature of the series: Inhibition of MAO-B in rat forebrain using [14C]PEA as substrate at 30 uM incubated for 20 mins prior to substrate addition measured after 10 mins by liquid scintillation counting analysis. It counts as tissue-based. Conditions: probe [14C]PEA; call rule not given here.

A further series deals with T2, MAO-A (Rattus norvegicus, UniProt P21396).
T2 sequence (P21396 whole entry): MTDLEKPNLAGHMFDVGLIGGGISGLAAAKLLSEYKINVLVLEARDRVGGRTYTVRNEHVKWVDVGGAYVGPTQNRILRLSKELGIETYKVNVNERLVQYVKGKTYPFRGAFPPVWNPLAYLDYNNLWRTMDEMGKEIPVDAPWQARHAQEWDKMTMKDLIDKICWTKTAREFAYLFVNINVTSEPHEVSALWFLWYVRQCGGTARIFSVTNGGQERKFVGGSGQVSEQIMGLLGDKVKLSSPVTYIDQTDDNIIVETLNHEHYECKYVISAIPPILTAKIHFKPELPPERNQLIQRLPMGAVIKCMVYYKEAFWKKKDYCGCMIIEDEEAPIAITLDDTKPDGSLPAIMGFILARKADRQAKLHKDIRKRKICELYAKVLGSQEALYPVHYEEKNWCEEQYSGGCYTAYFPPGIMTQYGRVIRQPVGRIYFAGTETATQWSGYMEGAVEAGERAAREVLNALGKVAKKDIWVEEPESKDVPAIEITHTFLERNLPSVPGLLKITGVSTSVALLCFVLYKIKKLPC
Nature of the series: Inhibition of MAO-A in rat forebrain using [14C]5-HT as substrate at 30 uM incubated for 20 mins prior to substrate addition measured after 5 mins by liquid scintillation counting analysis. It counts as tissue-based. The following applies: probe [14C]5-HT.

The target of the next series is Cytochrome P450 3A4 (Homo sapiens, UniProt P08684). The series can be described thus: Inhibition of CYP3A4 in human liver microsomes assessed as terfenadine hydroxylation after 20 mins by LC/MS/MS analysis. It counts as ADME, Microsome.
Chain of Cytochrome P450 3A4 (P08684 whole entry): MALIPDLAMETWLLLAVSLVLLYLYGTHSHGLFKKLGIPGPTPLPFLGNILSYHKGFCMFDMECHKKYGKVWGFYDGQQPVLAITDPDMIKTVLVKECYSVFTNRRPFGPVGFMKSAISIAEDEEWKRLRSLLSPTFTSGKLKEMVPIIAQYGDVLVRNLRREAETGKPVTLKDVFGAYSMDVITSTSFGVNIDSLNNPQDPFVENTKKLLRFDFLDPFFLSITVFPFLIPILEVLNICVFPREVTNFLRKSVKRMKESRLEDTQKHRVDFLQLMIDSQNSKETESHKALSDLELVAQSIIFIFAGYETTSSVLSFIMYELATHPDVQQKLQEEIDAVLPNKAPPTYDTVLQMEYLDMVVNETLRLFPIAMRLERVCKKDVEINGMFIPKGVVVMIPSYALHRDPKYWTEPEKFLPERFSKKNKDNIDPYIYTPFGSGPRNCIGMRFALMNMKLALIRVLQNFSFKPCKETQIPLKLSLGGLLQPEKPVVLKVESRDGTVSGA
A further series deals with Cytochrome P450 2D6 (Homo sapiens, UniProt P10635). Nature of the series: Inhibition of CYP2D6 in human liver microsomes assessed as dextromethorphan O-demethylation after 20 mins by LC/MS/MS analysis. It counts as ADME, Microsome. (Liver microsomes are vesicles of endoplasmic reticulum, rich in cytochrome P450 enzymes.)
Chain of Cytochrome P450 2D6 (P10635 whole entry): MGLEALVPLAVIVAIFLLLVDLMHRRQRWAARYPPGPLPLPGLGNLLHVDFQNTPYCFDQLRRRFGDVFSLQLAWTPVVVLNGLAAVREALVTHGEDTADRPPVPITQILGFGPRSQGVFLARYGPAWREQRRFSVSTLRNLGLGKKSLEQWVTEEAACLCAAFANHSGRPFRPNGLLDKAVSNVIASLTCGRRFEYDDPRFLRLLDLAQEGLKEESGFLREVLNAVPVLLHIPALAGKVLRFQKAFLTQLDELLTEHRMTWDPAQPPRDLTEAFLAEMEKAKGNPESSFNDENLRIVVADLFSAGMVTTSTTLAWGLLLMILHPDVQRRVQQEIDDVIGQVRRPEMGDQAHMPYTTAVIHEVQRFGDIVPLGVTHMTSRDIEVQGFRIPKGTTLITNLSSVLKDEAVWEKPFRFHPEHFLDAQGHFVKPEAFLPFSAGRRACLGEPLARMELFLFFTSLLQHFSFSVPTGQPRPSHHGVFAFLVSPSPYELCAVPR
For the next series, the target named is Cytochrome P450 2C9 (Homo sapiens, UniProt P11712). Nature of the series: Inhibition of CYP2C9 in human liver microsomes assessed as tolbutamide hydroxylation after 20 mins by LC/MS/MS analysis. It counts as ADME, Microsome.
Chain of Cytochrome P450 2C9 (P11712 whole entry): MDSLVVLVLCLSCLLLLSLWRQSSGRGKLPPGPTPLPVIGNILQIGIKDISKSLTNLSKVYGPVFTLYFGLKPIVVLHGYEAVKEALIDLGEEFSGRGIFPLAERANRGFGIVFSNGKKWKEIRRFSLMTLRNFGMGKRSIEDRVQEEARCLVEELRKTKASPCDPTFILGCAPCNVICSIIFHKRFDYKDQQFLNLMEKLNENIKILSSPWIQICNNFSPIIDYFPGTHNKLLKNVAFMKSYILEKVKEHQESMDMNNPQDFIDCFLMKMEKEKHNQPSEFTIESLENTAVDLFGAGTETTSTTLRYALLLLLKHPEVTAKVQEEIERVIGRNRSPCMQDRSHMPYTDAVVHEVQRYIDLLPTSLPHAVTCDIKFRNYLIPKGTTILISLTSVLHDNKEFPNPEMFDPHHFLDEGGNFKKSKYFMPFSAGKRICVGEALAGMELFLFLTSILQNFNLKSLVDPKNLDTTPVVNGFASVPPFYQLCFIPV
Another series concerns the target T3, Cytochrome P450 1A2 (Homo sapiens, UniProt P05177).
T3 sequence (P05177 whole entry): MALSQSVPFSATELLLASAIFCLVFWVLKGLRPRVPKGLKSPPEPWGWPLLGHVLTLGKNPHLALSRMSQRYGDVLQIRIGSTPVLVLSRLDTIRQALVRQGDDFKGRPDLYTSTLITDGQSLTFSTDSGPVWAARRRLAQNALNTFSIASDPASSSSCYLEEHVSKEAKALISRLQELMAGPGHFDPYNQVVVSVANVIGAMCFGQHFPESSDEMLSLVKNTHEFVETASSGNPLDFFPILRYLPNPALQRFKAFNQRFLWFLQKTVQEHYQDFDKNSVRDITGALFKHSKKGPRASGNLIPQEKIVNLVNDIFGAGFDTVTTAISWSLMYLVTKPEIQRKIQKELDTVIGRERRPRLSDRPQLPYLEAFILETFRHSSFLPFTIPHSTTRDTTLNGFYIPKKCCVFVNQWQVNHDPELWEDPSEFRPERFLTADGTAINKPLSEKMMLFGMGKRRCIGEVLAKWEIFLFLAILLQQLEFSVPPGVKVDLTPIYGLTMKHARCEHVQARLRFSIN
The series can be described thus: Inhibition of CYP1A2 in human liver microsomes assessed as ethoxyresorufin O-deethylation after 20 mins by fluorescence plate reader analysis. It counts as ADME, Microsome.

Series [1] deals with Staphylococcus aureus. The series can be described thus: Antibacterial activity against methicillin-resistant Staphylococcus aureus SR3637 infected in JCL/ICR mouse systemic infection model assessed as mortality administered as iv measured over 7 days. It counts as functional. The following applies: 168 h. In short, it runs like this:
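Lethal systemic infection model in mice; test agents were given intravenously.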

In series [2] the test system is Staphylococcus aureus. The series can be described thus: Antibacterial activity against methicillin-resistant Staphylococcus aureus SR3637 assessed as growth inhibition by broth microdilution method. It counts as functional.
In series [3] the test system is Haemophilus influenzae. Nature of the series: Antibacterial activity against Haemophilus influenzae SR27914 clinical isolate assessed as growth inhibition by broth microdilution method. It counts as functional. A general note: Broth dilution looks for growth in wells or tubes with falling amounts of substance.
In series [4] the test system is Streptococcus pneumoniae. The series can be described thus: Antibacterial activity against Streptococcus pneumoniae SR26207 clinical isolate assessed as growth inhibition by broth microdilution method. It counts as functional.
Series [5] deals with Staphylococcus aureus. The series can be described thus: Antibacterial activity against linezolid-resistant Staphylococcus aureus NRS271 assessed as growth inhibition by broth microdilution method. It counts as functional.
In series [6] the test system is Enterococcus faecalis. The series can be described thus: Antibacterial activity against Enterococcus faecalis SR1004 clinical isolate assessed as growth inhibition by broth microdilution method. It counts as functional.
Series [7] has as its system Staphylococcus aureus. The series can be described thus: Antibacterial activity against Staphylococcus aureus SR20549 clinical isolate assessed as growth inhibition by broth microdilution method. It counts as functional.
For series [8], the system named is Staphylococcus aureus. The series can be described thus: Antibacterial activity against Staphylococcus aureus Smith assessed as growth inhibition by broth microdilution method. It counts as functional.
The subject of series [9] is Moraxella catarrhalis. The series can be described thus: Antibacterial activity against Moraxella catarrhalis SR26840 clinical isolate assessed as growth inhibition by broth microdilution method. It counts as functional.
Series [10] has as its system Enterococcus faecium. Nature of the series: Antibacterial activity against Enterococcus faecium SR7940 clinical isolate assessed as growth inhibition by broth microdilution method. It counts as functional.
Series [11] concerns Staphylococcus aureus. Nature of the series: Potency index, ratio of linezolid ED50 to compound ED50 for methicillin-resistant Staphylococcus aureus SR3637 infected in iv dosed JCL/ICR mouse systemic infection model. It counts as functional.
Series [12] has as its system Haemophilus influenzae. The series can be described thus: Potency index, ratio of linezolid MIC to compound MIC for Haemophilus influenzae SR27914 clinical isolate. It counts as functional.
Series [13] deals with Streptococcus pneumoniae. The series can be described thus: Potency index, ratio of linezolid MIC to compound MIC for Streptococcus pneumoniae SR26207 clinical isolate. It counts as functional.
The test system of series [14] is Moraxella catarrhalis. Nature of the series: Potency index, ratio of linezolid MIC to compound MIC for Moraxella catarrhalis SR26840 clinical isolate. It counts as functional.
In series [15] the test system is Enterococcus faecium. The series can be described thus: Potency index, ratio of linezolid MIC to compound MIC for Enterococcus faecium SR7940 clinical isolate. It counts as functional.
Series [16] deals with Enterococcus faecalis. The series can be described thus: Potency index, ratio of linezolid MIC to compound MIC for Enterococcus faecalis SR1004 clinical isolate. It counts as functional.
The test system of series [17] is Staphylococcus aureus. Nature of the series: Potency index, ratio of linezolid MIC to compound MIC for Staphylococcus aureus Smith. It counts as functional.
The test system of series [18] is Staphylococcus aureus. Nature of the series: Potency index, ratio of linezolid MIC to compound MIC for Staphylococcus aureus SR20549 clinical isolate. It counts as functional.

One may read the inhibition as the share of the control response that was lost under treatment. Higher therefore signals a response far below the control. Broadly, the IC50 is the concentration that inhibits the measured activity by half. As a reminder, the ED50 is the midpoint of the dose-response relation. `CNC(=O)N1CCN(c2ccc(N3C[C@H](CNC(=S)OC)OC3=O)cc2F)CCN1` yielded an inhibition at 10 min, 30 µM against MAO-B of 3.1%. Also, the inhibition at 5 min, 30 µM on MAO-A worked out at 3.4%. In addition, the IC50 at Cytochrome P450 3A4, at Cytochrome P450 2D6, on Cytochrome P450 2C9 and on Cytochrome P450 1A2 was over 20 µM throughout. For the same compound, the ED50 in the series with Staphylococcus aureus [1] worked out at 0.86 mg/kg. In addition, the MIC came to 0.5 µg/mL in the series with Staphylococcus aureus [2]; 16 µg/mL with Haemophilus influenzae [3]; 0.25 µg/mL with Streptococcus pneumoniae [4]; 8 µg/mL with Staphylococcus aureus [5]; 0.5 µg/mL in the series on Enterococcus faecalis [6]; 0.25 µg/mL in the series on Staphylococcus aureus [7]. The MIC in the series on Staphylococcus aureus [8] turned out to be 0.5 µg/mL; with Moraxella catarrhalis [9], 2 µg/mL; in the series with Enterococcus faecium [10], 0.25 µg/mL.

For `COC(=S)NC[C@H]1CN(c2ccc(N3CCNN(C(=O)C(F)F)CC3)c(F)c2)C(=O)O1`, the “Ratio ED50” value with Staphylococcus aureus [11] amounted to 3. On MAO-B, the inhibition at 10 min, 30 µM was 0.1%. The compound further showed an inhibition at 5 min, 30 µM at MAO-A of 9.2%. In addition, the IC50 at Cytochrome P450 3A4, on Cytochrome P450 2D6, at Cytochrome P450 2C9 and at Cytochrome P450 1A2 was over 20 µM in each case. Besides, in the series on Staphylococcus aureus [1], the ED50 was 0.77 mg/kg. In addition, the MIC with Staphylococcus aureus [2] was 0.25 µg/mL; in the series on Haemophilus influenzae [3], 4 µg/mL; in the series on Streptococcus pneumoniae [4], 0.063 µg/mL; in the series with Staphylococcus aureus [5], 4 µg/mL; with Enterococcus faecalis [6], 0.25 µg/mL; in the series with Staphylococcus aureus [7] it was 0.125 µg/mL. Besides, the figures for the MIC in the series with Staphylococcus aureus [8], in the series on Moraxella catarrhalis [9] and with Enterococcus faecium [10] were 0.5 µg/mL, 2 µg/mL and 0.25 µg/mL, respectively.

Take `COC(=S)NC[C@H]1CN(c2ccc(N3CCNN(C=O)CC3)c(F)c2)C(=O)O1`: the ED50 in the series on Staphylococcus aureus [1] worked out at 2.95 mg/kg. For the same compound, the MIC was 0.25 µg/mL in the series with Staphylococcus aureus [2]; 4 µg/mL in the series on Haemophilus influenzae [3]; 0.063 µg/mL with Streptococcus pneumoniae [4]; 4 µg/mL in the series with Staphylococcus aureus [5]; 0.25 µg/mL with Enterococcus faecalis [6]; 0.25 µg/mL with Staphylococcus aureus [7]. Moreover, the MIC in the series with Staphylococcus aureus [8] turned out to be 0.25 µg/mL; in the series on Moraxella catarrhalis [9], 2 µg/mL; in the series with Enterococcus faecium [10], 0.25 µg/mL. In addition, the Ratio in the series with Haemophilus influenzae [12], in the series on Streptococcus pneumoniae [13], in the series on Moraxella catarrhalis [14], with Enterococcus faecium [15], with Enterococcus faecalis [16] and in the series with Staphylococcus aureus [17] was 4 each time. Also, the Ratio with Staphylococcus aureus [18] came out at 4.

For `CC(=O)NC[C@H]1CN(c2ccc(N3CCOCC3)c(F)c2)C(=O)O1` [LINEZOLID], the “inhibition (INH)” value is “Active” at Cytochrome P450 3A4 (human, microsomes, 20 min); “Active” at Cytochrome P450 2D6 (human, microsomes, 20 min); “Active” at Cytochrome P450 2C9 (human, microsomes, 20 min); “Active” at Cytochrome P450 1A2 (human, microsomes, 20 min). The MIC stood at 16 µg/mL in the series with Haemophilus influenzae [3], 32 µg/mL in the series with Staphylococcus aureus [5], 8 µg/mL with Moraxella catarrhalis [9] and 2 µg/mL in the series with Enterococcus faecium [10].
